Converted amounts (≈) assume the structure as drawn. The source made the active and inactive calls. The calls are words filed in the database; no cut-off is given here.
What was measured:
[1] = Tmax in Sprague-Dawley rat at 10 mg/kg, po; format: ADME, organism-based; settings: in vivo
[2] = Drug metabolism in mouse hepatocytes assessed as glucuronidation; format: ADME, cell-based, Hepatocyte
[3] = Tmax in Beagle dog at 100 mg/kg, po; format: ADME, organism-based, Canis lupus familiaris; settings: in vivo
Summary of the method: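 Dogs dosed orally at 30, 100 or 300 mg/kg, N = 2 per dose.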

[4] = Intrinsic clearance in human hepatocytes; format: ADME, cell-based, Hepatocyte
[5] = Metabolic stability in rat microsomes assessed as compound metabolized after 30 mins; format: ADME, Microsome; settings: read-out: Drug metabolism
Summary of the method: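 Compound incubated 30 min with liver microsomes from mouse, rat, dog or human. Percent of compound metabolized recorded, as mean (SEM, n).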

[6] = Tmax in Beagle dog at 3 mg/kg, po; format: ADME, organism-based, Canis lupus familiaris; settings: in vivo
Summary of the method: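 Fasted dogs dosed orally at 3 mg/kg. […] Bioavailability is derived relative to the 1 mg/kg IV dose.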

[7] = Drug metabolism in dog hepatocytes assessed as glucuronidation; format: ADME, cell-based, Canis lupus familiaris, Hepatocyte
[8] = target: Free fatty acid receptor 1 (Rattus norvegicus) (UniProt Q8K3T4); assay: Agonist activity at GPR40 in Sprague-Dawley rat islets assessed as glucose-stimulated insulin secretion levels at 3 uM in presence of 11.2 mM glucose by ELISA (reference value: 6.24 ng/ml)
Chain of Free fatty acid receptor 1 (Rattus norvegicus) (Q8K3T4 whole entry): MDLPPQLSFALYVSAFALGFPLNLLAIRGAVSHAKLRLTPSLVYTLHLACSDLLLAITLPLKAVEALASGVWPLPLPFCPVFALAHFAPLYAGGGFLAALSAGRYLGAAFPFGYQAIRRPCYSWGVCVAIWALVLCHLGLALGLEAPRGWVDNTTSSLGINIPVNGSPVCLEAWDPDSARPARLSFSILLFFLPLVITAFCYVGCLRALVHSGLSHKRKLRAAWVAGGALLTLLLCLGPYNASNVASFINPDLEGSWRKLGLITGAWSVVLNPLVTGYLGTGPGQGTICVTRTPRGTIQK

[9] = system: Rattus norvegicus; assay: Antidiabetic activity in po dosed Zucker fa/fa rat assessed as reduction in blood glucose AUC administered for 1 day followed by OGTT at 1 hr after compound dosing and measured 60 mins post glucose challenge by oral glucose tolerance test; format: functional
Summary of the method: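 Male Zucker fa/fa rats, 10 weeks old, were dosed orally at 1, 3 and 10 mg/kg. The OGTT was run 1 h after dosing with an oral glucose challenge of 2 g/kg. The glucose AUC was calculated, and a dose-response curve gave the ED90.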

[10] = target: Cytochrome P450 3A4 (Homo sapiens, UniProt P08684); assay: Inhibition of human CYP3A4; format: ADME
Chain of Cytochrome P450 3A4 (P08684 whole entry): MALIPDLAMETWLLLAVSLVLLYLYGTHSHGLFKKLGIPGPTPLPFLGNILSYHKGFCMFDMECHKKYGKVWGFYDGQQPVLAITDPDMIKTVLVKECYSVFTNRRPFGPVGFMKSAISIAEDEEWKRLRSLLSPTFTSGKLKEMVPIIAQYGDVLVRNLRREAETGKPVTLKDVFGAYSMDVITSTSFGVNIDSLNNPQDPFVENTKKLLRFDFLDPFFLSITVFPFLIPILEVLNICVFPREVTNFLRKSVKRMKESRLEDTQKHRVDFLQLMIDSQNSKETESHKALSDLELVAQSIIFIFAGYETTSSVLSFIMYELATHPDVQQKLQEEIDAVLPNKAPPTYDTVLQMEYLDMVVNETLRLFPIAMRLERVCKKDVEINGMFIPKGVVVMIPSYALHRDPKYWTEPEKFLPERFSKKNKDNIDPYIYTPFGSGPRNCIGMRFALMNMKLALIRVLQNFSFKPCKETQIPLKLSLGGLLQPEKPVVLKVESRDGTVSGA

[11] = target: Free fatty acid receptor 1 (Rattus norvegicus) (UniProt Q8K3T4); assay: Agonist activity at GPR40 in Sprague-Dawley rat islets assessed as potentiation of glucose-stimulated insulin secretion at 1 to 10 uM in presence of […] glucose by ELISA
[12] = target: Cytochrome P450 2C9 (Homo sapiens, UniProt P11712); assay: Inhibition of human CYP2C9; format: ADME
Chain of Cytochrome P450 2C9 (P11712 whole entry): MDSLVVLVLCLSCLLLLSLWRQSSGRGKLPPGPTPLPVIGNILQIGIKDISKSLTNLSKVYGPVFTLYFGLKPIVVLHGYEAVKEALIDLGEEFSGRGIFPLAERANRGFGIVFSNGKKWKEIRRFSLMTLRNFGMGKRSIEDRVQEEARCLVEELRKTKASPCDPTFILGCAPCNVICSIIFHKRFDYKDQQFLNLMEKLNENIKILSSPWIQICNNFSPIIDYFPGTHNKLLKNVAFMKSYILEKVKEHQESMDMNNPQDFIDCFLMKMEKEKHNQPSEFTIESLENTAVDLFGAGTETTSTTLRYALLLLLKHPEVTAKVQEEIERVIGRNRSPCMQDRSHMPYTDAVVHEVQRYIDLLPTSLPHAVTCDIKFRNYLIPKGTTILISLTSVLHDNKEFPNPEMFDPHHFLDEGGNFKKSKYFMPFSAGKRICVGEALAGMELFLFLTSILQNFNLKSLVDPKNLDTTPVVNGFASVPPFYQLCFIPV

[13] = target: T1, Peroxisome proliferator-activated receptor gamma (Homo sapiens) (UniProt P37231); assay: Displacement of [3H]-agonist from human PPARgamma expressed in baculovirus infecetd Sf9 cells system up to 30 uM after 10 hrs in presence of DR2 by scintillation proximity assay
T1 sequence (whole entry): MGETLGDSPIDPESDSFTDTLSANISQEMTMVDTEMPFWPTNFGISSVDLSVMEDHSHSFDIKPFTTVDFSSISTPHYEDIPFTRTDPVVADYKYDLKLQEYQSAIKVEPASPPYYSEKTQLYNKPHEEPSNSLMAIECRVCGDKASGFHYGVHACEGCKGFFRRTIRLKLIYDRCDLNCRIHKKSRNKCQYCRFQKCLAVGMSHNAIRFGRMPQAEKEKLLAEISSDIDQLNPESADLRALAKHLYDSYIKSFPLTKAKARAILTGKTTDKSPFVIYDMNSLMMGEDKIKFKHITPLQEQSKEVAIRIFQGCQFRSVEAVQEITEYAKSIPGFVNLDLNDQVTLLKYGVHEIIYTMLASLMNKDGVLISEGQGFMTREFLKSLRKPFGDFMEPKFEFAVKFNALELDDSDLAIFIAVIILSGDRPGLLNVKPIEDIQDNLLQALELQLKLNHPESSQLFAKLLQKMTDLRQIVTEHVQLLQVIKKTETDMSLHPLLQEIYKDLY
Summary of the method: (§1)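 PPAR alpha, delta and gamma binding and functional activity were each tested at concentrations up to 30 µM.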

[14] = Volume of distribution at steady state in Sprague-Dawley rat at 1 mg/kg, iv; format: ADME, organism-based; settings: in vivo, read-out: Vdss
[15] = target: T2, Peroxisome proliferator-activated receptor delta (Homo sapiens) (UniProt Q03181); assay: Agonist activity at GAL4-fused human PPARdelta expressed in African green monkey CV1 cells up to 30 uM after 24 hrs by luciferase reporter gene assay; format: cell-based; summary of the method: as §1
T2 sequence (whole entry): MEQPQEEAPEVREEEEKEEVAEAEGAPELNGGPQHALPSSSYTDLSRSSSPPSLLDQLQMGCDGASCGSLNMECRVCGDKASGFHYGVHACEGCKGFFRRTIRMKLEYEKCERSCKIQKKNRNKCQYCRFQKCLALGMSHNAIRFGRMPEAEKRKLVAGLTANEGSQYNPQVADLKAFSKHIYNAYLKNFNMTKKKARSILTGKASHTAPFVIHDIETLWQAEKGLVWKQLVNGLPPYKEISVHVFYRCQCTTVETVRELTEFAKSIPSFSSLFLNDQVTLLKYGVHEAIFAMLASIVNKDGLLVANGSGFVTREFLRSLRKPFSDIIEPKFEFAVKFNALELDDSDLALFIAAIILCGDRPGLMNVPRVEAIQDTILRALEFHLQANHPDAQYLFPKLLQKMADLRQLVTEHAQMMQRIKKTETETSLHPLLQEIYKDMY

[16] = target: T2, Peroxisome proliferator-activated receptor delta (Homo sapiens); assay: Displacement of [3H]-agonist from human PPARdelta expressed in baculovirus infecetd Sf9 cells system up to 30 uM after 10 hrs in presence of DR2 by scintillation proximity assay; summary of the method: as §1
[17] = system: Rattus norvegicus; assay: Antidiabetic activity in po dosed Zucker fa/fa rat assessed as reduction in blood glucose AUC administered daily for 21 days followed by OGTT at 1 hr after compound dosing and measured 60 mins post glucose challenge by oral glucose tolerance test; format: functional
[18] = Lipophilicity, log P of the compound; format: physicochemical; settings: octanol/water
[19] = Half life in Sprague-Dawley rat at 1 mg/kg, iv; format: ADME, organism-based; settings: in vivo
[20] = target: T3, Free fatty acid receptor 1 (Homo sapiens, UniProt O14842); assay: Agonist activity at human GPR40 receptor expressed in HEK293 cells assessed as increase in intracellular calcium flux after 2.5 hrs measured over 3 mins by calcium 4 dye-based FLIPR assay; format: functional, cell-based
T3 sequence (O14842 whole entry): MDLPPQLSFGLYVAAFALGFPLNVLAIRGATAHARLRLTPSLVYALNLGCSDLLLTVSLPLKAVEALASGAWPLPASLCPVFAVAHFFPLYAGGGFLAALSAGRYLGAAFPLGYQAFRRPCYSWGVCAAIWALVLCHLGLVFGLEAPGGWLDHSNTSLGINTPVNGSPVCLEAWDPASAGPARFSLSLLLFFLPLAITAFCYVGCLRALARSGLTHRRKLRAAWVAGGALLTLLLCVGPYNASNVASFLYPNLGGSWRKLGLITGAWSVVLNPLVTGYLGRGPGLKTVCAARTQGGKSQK
Summary of the method: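 Calcium flux was read by FLIPR in cells carrying recombinant human GPR40. Percent stimulation is relative to the response to 100 µM linoleic acid. EC50 is reported with SEM and n.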

[21] = Solubility of the compound in pH 8.1 buffer; format: physicochemical
[22] = target: T3, Free fatty acid receptor 1; assay: Agonist activity at human PK-tagged GPR40 expressed in HEK293 cells assessed as EA-tagged beta-arrestin recruitment after 90 mins in presence of 1 % heat inactivated FBS by beta-galactosidase reporter gene assay; format: cell-based
[23] = Cmax in Sprague-Dawley rat at 100 mg/kg, po; format: ADME, organism-based; design: dose 100 mg/kg, route oral; settings: in vivo
[24] = Initial plasma concentration in Beagle dog at 1 mg/kg, iv; format: ADME, organism-based, Canis lupus familiaris
[25] = Oral bioavailability in Sprague-Dawley rat at 1 mg/kg; format: ADME, organism-based; settings: in vivo
Summary of the method: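 Fasted rats given oral doses of 1 mg/kg. […] Bioavailability is calculated against the 1 mg/kg IV group.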

[26] = AUC (0 to 24 hrs) in Sprague-Dawley rat at 1 mg/kg, po; format: ADME, organism-based; design: time < 24 hr, dose 1 mg/kg, route oral; settings: in vivo
[27] = AUC (0 to 24 hrs) in Sprague-Dawley rat at 10 mg/kg, po; format: ADME, organism-based; design: dose 10 mg/kg, time < 24 hr, route oral; settings: in vivo
[28] = Dissociation constant, pKa of the compound; format: physicochemical
[29] = Drug metabolism in dog hepatocytes assessed as metabolite-B formation; format: ADME, cell-based, Canis lupus familiaris, Hepatocyte

Tmax [1]: 4 h | Drug metabolism [2]: Metabolite_Detected | Tmax [3]: 3 h | K [4]: 0.099 h⁻¹ | metabolised at 0.5 h [5]: 10% | Tmax [6]: 40.2 min | Drug metabolism [7]: Metabolite_Detected | Activity [8]: 20.2 ng/mL | IC50 [10]: > 60 µM | Activity [11]: inactive | IC50 [12]: > 60 µM | Activity [13]: inactive | Vd [14]: 0.33 L/kg | Activity [15]: inactive | Activity [16]: inactive | logP [18]: 4.8 | half-life [19]: 239 min | EC50 [20]: 11 nM | solubility [21]: 173 µg/mL (≈ 394 µM) | EC50 [22]: 108 nM | Cmax [23]: 208 µg/mL | C0 [24]: 8240 ng/mL | bioavailability [25]: 93% | AUC(0-t) at 24 h [26]: 11700 ng·h/mL | AUC(0-t) at 24 h [27]: 215 µg·h/mL | pKa [28]: 4.3 | Drug metabolism [29]: Metabolite_Detected
Structure (SMILES): CC#C[C@@H](CC(=O)O)c1ccc(OCc2ccc3nc(-c4c(C)cccc4C)nn3c2)cc1
ED90 [9]: 4.1 mg/kg | ED90 [17]: 5 mg/kg

— ChEMBL document CHEMBL4024777, “Discovery of LY3104607: A Potent and Selective G Protein-Coupled Receptor 40 (GPR40) Agonist with Optimized Pharmacokinetic Properties to Support Once Daily Oral Treatment in Patients with Type 2 Diabetes Mellitus” (J Med Chem, 2018)
